Measurements: ChEMBL document CHEMBL1154048, “Design, synthesis and pharmacological evaluation of new 1-[3-(4-arylpiperazin-1-yl)-2-hydroxy-propyl]-3,3-diphenylpyrrolidin-2-one derivatives with antiarrhythmic, antihypertensive, and alpha-adrenolytic activity” (Eur J Med Chem, 2009)

The compounds below were run against T1, Adrenergic receptor alpha-2 (Rattus norvegicus, UniProt P22086+P19328+P22909) (assay: Displacement of [3H]clonidine from alpha2 adrenergic receptor in rat cerebral cortex by liquid scintillation counting).
T1 sequence (P22086 whole entry): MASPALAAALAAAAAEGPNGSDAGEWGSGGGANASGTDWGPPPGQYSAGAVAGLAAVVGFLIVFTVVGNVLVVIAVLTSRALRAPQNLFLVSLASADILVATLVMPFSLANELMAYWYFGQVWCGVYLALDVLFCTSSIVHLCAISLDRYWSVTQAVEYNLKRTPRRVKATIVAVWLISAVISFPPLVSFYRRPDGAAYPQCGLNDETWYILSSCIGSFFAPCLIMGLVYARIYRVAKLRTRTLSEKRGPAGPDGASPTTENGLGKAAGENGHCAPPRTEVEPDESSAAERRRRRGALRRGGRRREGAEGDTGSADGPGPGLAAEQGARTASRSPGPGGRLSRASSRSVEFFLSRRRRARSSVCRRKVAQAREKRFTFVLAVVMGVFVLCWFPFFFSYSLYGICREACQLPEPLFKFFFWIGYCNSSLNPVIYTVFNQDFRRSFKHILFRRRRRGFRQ
T1 sequence (P19328 whole entry): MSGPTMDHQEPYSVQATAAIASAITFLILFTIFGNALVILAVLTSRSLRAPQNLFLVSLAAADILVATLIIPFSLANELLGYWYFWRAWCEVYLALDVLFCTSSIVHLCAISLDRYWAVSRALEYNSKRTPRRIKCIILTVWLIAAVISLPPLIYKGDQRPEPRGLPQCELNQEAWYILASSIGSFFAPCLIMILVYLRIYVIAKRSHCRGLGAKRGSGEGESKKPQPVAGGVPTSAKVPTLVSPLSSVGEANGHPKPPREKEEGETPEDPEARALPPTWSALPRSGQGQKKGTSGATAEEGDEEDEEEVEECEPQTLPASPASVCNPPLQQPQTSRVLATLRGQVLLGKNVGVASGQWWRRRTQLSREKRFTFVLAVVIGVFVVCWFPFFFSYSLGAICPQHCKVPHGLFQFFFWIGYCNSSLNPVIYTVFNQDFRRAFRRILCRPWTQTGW
T1 sequence (P22909 whole entry): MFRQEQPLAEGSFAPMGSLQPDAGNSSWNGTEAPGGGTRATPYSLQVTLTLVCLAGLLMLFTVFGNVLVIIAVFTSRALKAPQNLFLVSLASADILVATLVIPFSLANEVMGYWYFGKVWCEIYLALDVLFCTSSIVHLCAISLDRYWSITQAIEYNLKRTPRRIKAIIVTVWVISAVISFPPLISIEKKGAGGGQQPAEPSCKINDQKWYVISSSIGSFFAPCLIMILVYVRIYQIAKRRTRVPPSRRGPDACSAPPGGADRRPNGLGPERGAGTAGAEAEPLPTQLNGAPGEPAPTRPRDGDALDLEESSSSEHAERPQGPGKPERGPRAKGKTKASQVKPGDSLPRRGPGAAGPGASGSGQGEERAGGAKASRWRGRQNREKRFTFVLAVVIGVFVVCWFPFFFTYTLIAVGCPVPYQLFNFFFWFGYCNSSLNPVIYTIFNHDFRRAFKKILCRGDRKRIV
Assay type: tissue-based
In short: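 Rat cerebral cortex membranes were prepared in ice-cold 50 mM Tris–HCl pH 7.6 (20 000 × g, 20 min, 0–4 °C, washed twice). They were incubated with [3H]clonidine 2 nM and seven to eight compound concentrations (10^-11–10^-4 M), with excess unlabelled clonidine defining nonspecific binding. Samples were glass-fiber filtered and counted by liquid scintillation, in duplicate. Ki was calculated by Cheng–Prusoff.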

pKi | Compound
6 | COc1ccc(N2CCN(CC(O)CN3CCC(c4ccccc4)(c4ccccc4)C3=O)CC2)cc1.Cl.Cl (stereo unspecified)
6.64 | Cl.Cl.O=C1N(CC(O)CN2CCN(c3ccccc3)CC2)CCC1(c1ccccc1)c1ccccc1 (stereo unspecified)
6.68 | COc1ccccc1N1CCN(CC(O)CN2CCC(c3ccccc3)(c3ccccc3)C2=O)CC1.Cl.Cl (stereo unspecified)
6.51 | Cc1ccccc1N1CCN(CC(O)CN2CCC(c3ccccc3)(c3ccccc3)C2=O)CC1.Cl.Cl (stereo unspecified)
6.38 | CCOc1ccccc1N1CCN(CC(O)CN2CCC(c3ccccc3)(c3ccccc3)C2=O)CC1.Cl.Cl (stereo unspecified)
5.29 | Cl.Cl.O=C1N(CC(O)CN2CCN(c3ccccc3C(F)(F)F)CC2)CCC1(c1ccccc1)c1ccccc1 (stereo unspecified)
